Measured values taken from ChEMBL document CHEMBL2321753, “Synthesis and biological evaluation of radioiodinated quinacrine-based derivatives for SPECT imaging of Aβ plaques” (Eur J Med Chem, 2013).
Activity calls are given as the source filed them. The rule behind the calls is not given here.

What was measured:
[1] = tested on: Heart; experiment: Biodistribution in ddY mouse heart at 0.1 to 0.4 uCi, iv after 2 mins by gamma counting; format: ADME, organism-based; conditions: in vivo
Method in brief: (§1)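 [125I]ligand (0.1–0.4 µCi) in 100 µL PBS (pH 7.4) containing 30 µL DMSO, injected into the tail vein of ddY mice (5 weeks, 22–25 g). Mice sacrificed at 2, 10, 30 and 60 min. Organs removed, weighed and gamma-counted. Values are % injected dose per gram, except stomach as % dose per organ. Mean (SD) of 3–6 mice per time point.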

[2] = tested on: Intestine; experiment: Biodistribution in ddY mouse intestine at 0.1 to 0.4 uCi, iv after 30 mins by gamma counting; format: ADME, organism-based; conditions: in vivo, 0.5 h; method in brief: as §1
[3] = tested on: Liver; experiment: Biodistribution in ddY mouse liver at 0.1 to 0.4 uCi, iv after 2 mins by gamma counting; format: ADME, organism-based; conditions: in vivo; method in brief: as §1
[4] = tested on: Kidney; experiment: Biodistribution in ddY mouse kidney at 0.1 to 0.4 uCi, iv after 2 mins by gamma counting; format: ADME, organism-based; conditions: in vivo; method in brief: as §1
[5] = tested on: Brain; experiment: Biodistribution in ddY mouse brain at 0.1 to 0.4 uCi, iv after 60 mins by gamma counting; format: ADME, organism-based; conditions: in vivo, 1 h; method in brief: as §1
[6] = tested on: Liver; experiment: Biodistribution in ddY mouse liver at 0.1 to 0.4 uCi, iv after 10 mins by gamma counting; format: ADME, organism-based; conditions: in vivo; method in brief: as §1
[7] = tested on: Lung; experiment: Biodistribution in ddY mouse lung at 0.1 to 0.4 uCi, iv after 30 mins by gamma counting; format: ADME, organism-based; conditions: in vivo, 0.5 h; method in brief: as §1
[8] = tested on: Pancreas; experiment: Biodistribution in ddY mouse pancreas at 0.1 to 0.4 uCi, iv after 60 mins by gamma counting; format: ADME, organism-based; conditions: in vivo, 1 h; method in brief: as §1
[9] = tested on: Lung; experiment: Biodistribution in ddY mouse lung at 0.1 to 0.4 uCi, iv after 10 mins by gamma counting; format: ADME, organism-based; conditions: in vivo; method in brief: as §1
[10] = tested on: Intestine; experiment: Biodistribution in ddY mouse intestine at 0.1 to 0.4 uCi, iv after 10 mins by gamma counting; format: ADME, organism-based; conditions: in vivo; method in brief: as §1
[11] = tested on: Lung; experiment: Biodistribution in ddY mouse lung at 0.1 to 0.4 uCi, iv after 2 mins by gamma counting; format: ADME, organism-based; conditions: in vivo; method in brief: as §1
[12] = tested on: Blood; experiment: Biodistribution in ddY mouse blood at 0.1 to 0.4 uCi, iv after 60 mins by gamma counting; format: ADME, organism-based; conditions: in vivo, 1 h; method in brief: as §1
[13] = tested on: Spleen; experiment: Biodistribution in ddY mouse spleen at 0.1 to 0.4 uCi, iv after 2 mins by gamma counting; format: ADME, organism-based; conditions: in vivo; method in brief: as §1
[14] = target: T1, Amyloid-beta precursor protein (Homo sapiens, UniProt P05067); experiment: Binding affinity to amyloid beta aggregate (unknown origin) by centrifugation method
Method in brief: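 Aβ(1-42) aggregated at 0.25 mg/mL in pH 7.4 buffer (10 mM sodium phosphate, 1 mM EDTA), 37 °C for 42 h with shaking. [125I]ligand at 4–500 nM final (set with unlabelled compound) in 10% EtOH incubated with aggregates 2 h at room temperature. Centrifuged 16,000 rpm, 10 min; supernatant gamma-counted for bound/free ratio. Nonspecific binding with 10 µM unlabelled ligand. Kd and Bmax from Scatchard analysis.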

[15] = tested on: Lung; experiment: Biodistribution in ddY mouse lung at 0.1 to 0.4 uCi, iv after 60 mins by gamma counting; format: ADME, organism-based; conditions: in vivo, 1 h; method in brief: as §1
[16] = tested on: Pancreas; experiment: Biodistribution in ddY mouse pancreas at 0.1 to 0.4 uCi, iv after 2 mins by gamma counting; format: ADME, organism-based; conditions: in vivo; method in brief: as §1
[17] = tested on: Heart; experiment: Biodistribution in ddY mouse heart at 0.1 to 0.4 uCi, iv after 10 mins by gamma counting; format: ADME, organism-based; conditions: in vivo; method in brief: as §1
[18] = tested on: Brain; experiment: Biodistribution in ddY mouse brain at 0.1 to 0.4 uCi, iv after 10 mins by gamma counting; format: ADME, organism-based; conditions: in vivo; method in brief: as §1
[19] = tested on: Stomach; experiment: Biodistribution in ddY mouse stomach assessed per organ at 0.1 to 0.4 uCi, iv after 30 mins by gamma counting; format: ADME, organism-based; conditions: in vivo, 0.5 h; method in brief: as §1
[20] = tested on: Pancreas; experiment: Biodistribution in ddY mouse pancreas at 0.1 to 0.4 uCi, iv after 30 mins by gamma counting; format: ADME, organism-based; conditions: in vivo, 0.5 h; method in brief: as §1
[21] = tested on: Intestine; experiment: Biodistribution in ddY mouse intestine at 0.1 to 0.4 uCi, iv after 60 mins by gamma counting; format: ADME, organism-based; conditions: in vivo, 1 h; method in brief: as §1
[22] = tested on: Spleen; experiment: Biodistribution in ddY mouse spleen at 0.1 to 0.4 uCi, iv after 10 mins by gamma counting; format: ADME, organism-based; conditions: in vivo; method in brief: as §1
[23] = tested on: Intestine; experiment: Biodistribution in ddY mouse intestine at 0.1 to 0.4 uCi, iv after 2 mins by gamma counting; format: ADME, organism-based; conditions: in vivo; method in brief: as §1
[24] = tested on: Liver; experiment: Biodistribution in ddY mouse liver at 0.1 to 0.4 uCi, iv after 30 mins by gamma counting; format: ADME, organism-based; conditions: in vivo, 0.5 h; method in brief: as §1
[25] = tested on: Kidney; experiment: Biodistribution in ddY mouse kidney at 0.1 to 0.4 uCi, iv after 60 mins by gamma counting; format: ADME, organism-based; conditions: in vivo, 1 h; method in brief: as §1
[26] = tested on: Liver; experiment: Biodistribution in ddY mouse liver at 0.1 to 0.4 uCi, iv after 60 mins by gamma counting; format: ADME, organism-based; conditions: in vivo, 1 h; method in brief: as §1
[27] = tested on: Brain; experiment: Biodistribution in ddY mouse brain at 0.1 to 0.4 uCi, iv after 30 mins by gamma counting; format: ADME, organism-based; conditions: in vivo, 0.5 h; method in brief: as §1
[28] = tested on: Stomach; experiment: Biodistribution in ddY mouse stomach assessed per organ at 0.1 to 0.4 uCi, iv after 60 mins by gamma counting; format: ADME, organism-based; conditions: in vivo, 1 h; method in brief: as §1
[29] = tested on: Kidney; experiment: Biodistribution in ddY mouse kidney at 0.1 to 0.4 uCi, iv after 30 mins by gamma counting; format: ADME, organism-based; conditions: in vivo, 0.5 h; method in brief: as §1
[30] = tested on: Kidney; experiment: Biodistribution in ddY mouse kidney at 0.1 to 0.4 uCi, iv after 10 mins by gamma counting; format: ADME, organism-based; conditions: in vivo; method in brief: as §1
[31] = tested on: Blood; experiment: Biodistribution in ddY mouse blood at 0.1 to 0.4 uCi, iv after 10 mins by gamma counting; format: ADME, organism-based; conditions: in vivo; method in brief: as §1
[32] = tested on: Pancreas; experiment: Biodistribution in ddY mouse pancreas at 0.1 to 0.4 uCi, iv after 10 mins by gamma counting; format: ADME, organism-based; conditions: in vivo; method in brief: as §1
[33] = n-octanol-sodium phosphate buffer partition co-efficient, log D of the compound at pH 7.4 by shake flask method; format: physicochemical
Method in brief: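 Shake-flask partition between n-octanol and sodium phosphate buffer, pH 7.4, shaken 10 min at room temperature, then centrifuged. Weighed 0.5 mL samples of each layer counted. log D from the ratio of cpm per gram of octanol to cpm per gram of buffer; n = 3.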

[34] = tested on: Spleen; experiment: Biodistribution in ddY mouse spleen at 0.1 to 0.4 uCi, iv after 60 mins by gamma counting; format: ADME, organism-based; conditions: in vivo, 1 h; method in brief: as §1
[35] = tested on: Heart; experiment: Biodistribution in ddY mouse heart at 0.1 to 0.4 uCi, iv after 60 mins by gamma counting; format: ADME, organism-based; conditions: in vivo, 1 h; method in brief: as §1
[36] = tested on: Brain; experiment: Biodistribution in ddY mouse brain at 0.1 to 0.4 uCi, iv after 2 mins by gamma counting; format: ADME, organism-based; conditions: in vivo; method in brief: as §1
[37] = tested on: Spleen; experiment: Biodistribution in ddY mouse spleen at 0.1 to 0.4 uCi, iv after 30 mins by gamma counting; format: ADME, organism-based; conditions: in vivo, 0.5 h; method in brief: as §1
[38] = tested on: Heart; experiment: Biodistribution in ddY mouse heart at 0.1 to 0.4 uCi, iv after 30 mins by gamma counting; format: ADME, organism-based; conditions: in vivo, 0.5 h; method in brief: as §1
[39] = tested on: Blood; experiment: Biodistribution in ddY mouse blood at 0.1 to 0.4 uCi, iv after 30 mins by gamma counting; format: ADME, organism-based; conditions: in vivo, 0.5 h; method in brief: as §1
[40] = tested on: Stomach; experiment: Biodistribution in ddY mouse stomach assessed per organ at 0.1 to 0.4 uCi, iv after 2 mins by gamma counting; format: ADME, organism-based; conditions: in vivo; method in brief: as §1
[41] = tested on: Blood; experiment: Biodistribution in ddY mouse blood at 0.1 to 0.4 uCi, iv after 2 mins by gamma counting; format: ADME, organism-based; conditions: in vivo; method in brief: as §1
[42] = tested on: Stomach; experiment: Biodistribution in ddY mouse stomach assessed per organ at 0.1 to 0.4 uCi, iv after 10 mins by gamma counting; format: ADME, organism-based; conditions: in vivo; method in brief: as §1
[43] = species: Mus musculus; experiment: Binding affinity to amyloid beta plaques in Tg2576 transgenic mouse brain at 100 uM after 3 to 10 hrs using Thioflavin S staining by fluorescence microscopy; format: tissue-based
Method in brief: (§2)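 Brains of female Tg2576 mice (32 months) or wild-type controls (30 months) removed after decapitation and frozen in powdered dry ice. 10 µm sections incubated with compound (100 µM) for 3–10 h, then washed twice for 5 min in 50% EtOH or 50% DMSO. Fluorescence imaged with a GFP filter set (ex 470 nm, em >535 nm). Adjacent sections stained with thioflavin S to confirm plaques.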

[44] = target: T1, Amyloid-beta precursor protein; experiment: Displacement of [125I]IMPY from amyloid beta (1 to 42) (unknown origin) after 3 hrs by gamma counting
Method in brief: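 Filtered through GF/B filters and bound radioactivity gamma-counted. IC50 from displacement curves of three independent experiments; Ki calculated with the Cheng–Prusoff equation.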

[45] = species: Mus musculus; experiment: Binding affinity to amyloid beta plaques in wild type mouse brain at 100 uM after 3 to 10 hrs using Thioflavin S staining by fluorescence microscopy; format: tissue-based; method in brief: as §2

T1 sequence (P05067 whole entry): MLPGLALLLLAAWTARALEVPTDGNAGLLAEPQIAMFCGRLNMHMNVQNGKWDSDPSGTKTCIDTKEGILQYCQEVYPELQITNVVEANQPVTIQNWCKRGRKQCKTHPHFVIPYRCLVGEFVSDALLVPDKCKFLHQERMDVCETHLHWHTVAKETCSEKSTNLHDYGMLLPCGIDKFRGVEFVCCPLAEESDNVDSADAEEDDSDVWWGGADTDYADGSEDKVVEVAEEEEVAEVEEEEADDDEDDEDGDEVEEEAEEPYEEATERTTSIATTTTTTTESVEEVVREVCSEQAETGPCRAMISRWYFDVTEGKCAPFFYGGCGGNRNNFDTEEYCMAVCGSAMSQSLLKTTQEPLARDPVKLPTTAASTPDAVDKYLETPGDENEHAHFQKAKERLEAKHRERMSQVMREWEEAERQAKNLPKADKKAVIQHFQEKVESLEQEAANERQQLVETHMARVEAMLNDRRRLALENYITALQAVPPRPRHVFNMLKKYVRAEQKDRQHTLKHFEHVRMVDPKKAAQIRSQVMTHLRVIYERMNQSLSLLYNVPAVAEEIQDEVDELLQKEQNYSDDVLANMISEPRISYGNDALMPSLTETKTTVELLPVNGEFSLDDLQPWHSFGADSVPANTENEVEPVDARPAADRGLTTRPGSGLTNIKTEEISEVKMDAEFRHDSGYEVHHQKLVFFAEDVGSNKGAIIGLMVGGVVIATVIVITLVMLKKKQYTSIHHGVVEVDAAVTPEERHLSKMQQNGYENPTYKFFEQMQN

CCN(CC)CCCC(C)Nc1c2ccc([125I])cc2nc2ccc(OC)cc12 (stereo not given)
Drug uptake [1]: 15.53 % ID/g | Drug uptake [2]: 4.4 % ID/g | Drug uptake [3]: 8.15 % ID/g | Drug uptake [4]: 10.23 % ID/g | Drug uptake [5]: 0.28 % ID/g | Drug uptake [6]: 9.7 % ID/g | Drug uptake [7]: 35.64 % ID/g | Drug uptake [8]: 6.32 % ID/g | Drug uptake [9]: 59.55 % ID/g | Drug uptake [10]: 2.55 % ID/g | Drug uptake [11]: 73.08 % ID/g | Drug uptake [12]: 0.52 % ID/g | Drug uptake [13]: 6.14 % ID/g | Kd [14]: 48.4 nM | Drug uptake [15]: 25.58 % ID/g | Drug uptake [16]: 4.76 % ID/g | Drug uptake [17]: 13.09 % ID/g | Drug uptake [18]: 0.33 % ID/g | Drug uptake [19]: 1.48 %ID | Drug uptake [20]: 7.67 % ID/g | Drug uptake [21]: 5.59 % ID/g | Drug uptake [22]: 9.38 % ID/g | Drug uptake [23]: 1.89 % ID/g | Drug uptake [24]: 11.02 % ID/g | Drug uptake [25]: 12.19 % ID/g | Drug uptake [26]: 11.61 % ID/g | Drug uptake [27]: 0.24 % ID/g | Drug uptake [28]: 1.24 %ID | Drug uptake [29]: 13.93 % ID/g | Drug uptake [30]: 13.58 % ID/g | Drug uptake [31]: 1.85 % ID/g | Drug uptake [32]: 5.85 % ID/g | logD [33]: 1.11 | Drug uptake [34]: 11.17 % ID/g | Drug uptake [35]: 3.96 % ID/g | Drug uptake [36]: 0.32 % ID/g | Drug uptake [37]: 10.88 % ID/g | Drug uptake [38]: 7 % ID/g | Drug uptake [39]: 0.73 % ID/g | Drug uptake [40]: 1.18 %ID | Drug uptake [41]: 4.21 % ID/g | Drug uptake [42]: 1.33 %ID

CCN(CC)CCCC(C)Nc1c2ccc(I)cc2nc2ccc(OC)cc12 (stereo not given)
Activity [43]: Active | Ki [44]: 353 nM | Activity [45]: inactive
